Here are results for 15 molecules from PMC12529337 (RSC Medicinal Chemistry, 2025).

Like-named read-outs stand apart in the source and are kept apart here.

As usually defined, the IC50 is the concentration at which inhibition is half-maximal.

Data set [1] has as its system MCF-7 cells. Description: MTT assay, anticancer activity, MCF-7. It counts as cell-based, human. The conditions noted are these: read-out: IC50 MCF-7.
For data set [2], the system named is MDA-MB-231 cells. Description: MTT assay, anticancer activity, MDA-MB-231. It counts as cell-based, human. The conditions noted are these: for IC50: read-out: IC50 MDA-MB-231. Background: Tetrazolium assays rely on reduction of a dye to a coloured formazan, in cell work by metabolically active cells.
Data set [3] relates to MCF-10A cells. The experiment in a line: MTT assay, normal counterpart MCF-10A. It counts as cell-based, human. The note with it: read-out: IC50 MCF-10A, 72 h.
Data set [4] relates to ROS production in murine macrophages RAW 264.7. Description: ROS production. The note with it: LPS; for ROS reduction: concentration not stated in text (5 or 10 μM); for antioxidant activity (ROS production): lower dosage (5 μM). It counts as cell-based. Put shortly: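 RAW 264.7 cells received the same treatment as in the Griess assay: LPS 1 μg mL−1 plus test compound at 5 or 10 μM, 24 h, 1% FBS. NAC (5 × 103, 10 × 103, 20 × 103 μM) was the positive control. After PBS washing, H2DCFDA 25 μM was added for 40 min at 37 °C. Fluorescence was read at λex 485/λem 535. Results are % ROS from mean fluorescence of co-treated vs LPS-alone wells, three experiments in triplicate.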

Data set [5] concerns murine macrophages RAW 264.7. Description: MTT test, cytotoxicity on RAW 264.7 macrophages. The class given is cell-based. The note with it: for cytotoxicity toward RAW 264.7: 10 μM, 24 h. Put shortly:
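RAW 264.7 cells were kept in high-glucose DMEM with 10% FBS at 37 °C and 5% CO2. Cells were seeded in 48-well plates and exposed for 24 h to varying test compound concentrations (in DMSO). Viability was measured by MTT and expressed as % of control. Three independent experiments were run in triplicate.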

Data set [6] concerns NO production in murine macrophages RAW 264.7. The experiment in a line: NO production. It counts as cell-based. The note with it: 24 h, LPS 1 μg/mL. The essentials: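 Plated RAW 264.7 cells were treated after 24 h with test compound (5 or 10 μM, in DMSO) plus LPS 1 μg mL−1 in 1% FBS medium for 24 h. Indomethacin (5, 10, 50 μM) was the positive control. Medium was mixed 1:1 with Griess reagent for 30 min at RT and A540 was read. Results are % NO vs LPS-only, three experiments in triplicate.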

The target of data set [7] is T1, human topoisomerase I (hTopoI) (Homo sapiens, UniProt P11387).
T1 sequence (P11387 1-765): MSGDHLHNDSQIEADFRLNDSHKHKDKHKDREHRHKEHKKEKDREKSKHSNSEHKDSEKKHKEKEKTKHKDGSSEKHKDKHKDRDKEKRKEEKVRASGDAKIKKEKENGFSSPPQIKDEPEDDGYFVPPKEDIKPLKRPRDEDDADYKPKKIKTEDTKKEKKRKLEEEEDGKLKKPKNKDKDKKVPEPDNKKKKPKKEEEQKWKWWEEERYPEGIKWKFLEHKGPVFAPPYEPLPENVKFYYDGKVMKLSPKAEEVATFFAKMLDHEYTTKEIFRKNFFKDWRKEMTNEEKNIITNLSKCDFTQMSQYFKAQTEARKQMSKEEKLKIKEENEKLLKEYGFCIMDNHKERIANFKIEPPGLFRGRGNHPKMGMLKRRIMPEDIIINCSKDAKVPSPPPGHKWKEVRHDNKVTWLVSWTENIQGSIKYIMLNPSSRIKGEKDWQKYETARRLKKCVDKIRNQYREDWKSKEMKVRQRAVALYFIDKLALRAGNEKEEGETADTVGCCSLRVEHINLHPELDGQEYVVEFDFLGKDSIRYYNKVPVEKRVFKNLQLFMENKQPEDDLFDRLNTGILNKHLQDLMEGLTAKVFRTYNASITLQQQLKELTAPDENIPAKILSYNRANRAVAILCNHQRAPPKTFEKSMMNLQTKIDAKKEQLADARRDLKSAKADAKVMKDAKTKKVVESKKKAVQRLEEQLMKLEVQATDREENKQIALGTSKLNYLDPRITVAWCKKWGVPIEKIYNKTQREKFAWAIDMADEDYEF
The experiment in a line: Human topoisomerase I relaxation assay. It counts as biochemical. The conditions noted are these: for inhibition of hTopoI relaxation of supercoiled DNA: pHOT1, 1 h 37 °C, gel. Put shortly: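 Recombinant human topoisomerase I (2 units) with 0.25 μg supercoiled pHOT1 plasmid as substrate. Test compound (in DMSO) at 0.001, 0.01, 0.1 and 1 μM; DMSO vehicle control. Incubated 1 h at 37 °C. Run on a 1% agarose gel in 1× TAE without ethidium bromide, then post-stained with EB ([…], 30 min), washed and viewed under UV.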

Data set [8] relates to iNOS expression in murine macrophages RAW 264.7. The experiment in a line: iNOS expression by immunofluorescence in RAW 264.7. The class given is cell-based. The conditions noted are these: 5 μM, co-treated with LPS 1 μg/mL, 24 h. Put shortly: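 On coverslips, RAW 264.7 cells received LPS 1 μg mL−1 with test compound (5 μM) or indomethacin (50 μM) in 1% FBS medium for 24 h. Cells were methanol-fixed (−20 °C, 15 min) and incubated overnight at 4 °C with anti-iNOS (1:100, 2% BSA), then Alexa Fluor 568 goat anti-mouse (1:500). DAPI 0.2 μg mL−1 was applied. Images taken at 40× were used for semi-quantitative fluorescence measurement, two independent experiments.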

Data set [9] relates to MDA-MB-231 cells. The experiment in a line: TUNEL assay, nuclear DNA damage. The class given is cell-based, human. The note with it: 1 μM, 24 h. The essentials: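 MDA-MB-231 cells (DMEM/F12, 5% FBS) were grown on coverslips and treated for 24 h with 1 μM test compound in DMSO or with vehicle. Cells were PBS-washed, methanol-fixed (−20 °C, 15 min) and incubated with the one-step TUNEL (FITC) enzyme for 35 min at 37 °C in the dark. DAPI counterstain was 0.2 mg mL−1 for 10 min at RT. Imaging used fluorescence microscopy at 20× (490/515 nm; DAPI 350/460 nm), three independent experiments.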

The mark [10] stands for this setting: MTT, mean ± SD, normal mammary epithelial cells.

Consider `C[C@H](c1ccccc1)n1cc[n+](C)c1.[Ag][I]` [(R)-AgL1, (R)-3-Methyl-1-(1-phenylethyl)-1H-imidazol-3-ium silver(I) iodide], for which the 50% inhibitory concentration (IC50) came to 11.2 ± 0.6 µM in [1] (MTT, 72 h, mean ± SD); 20.6 ± 1.4 µM in [2] (MTT, 72 h, mean ± SD); 72.8 ± 5.8 µM in data set [3] (setting [10]).
`C[C@H](c1ccccc1)n1cc[n+]([C@H](C)c2ccccc2)c1.[Cl][Ag]` [(R)-AgL2, 1,3-Bis((R)-1′-phenylethyl)imidazolium silver(I) chloride]: the IC50 in data set [1] (MTT, 72 h, mean ± SD) was found to be 9.7 ± 0.8 µM; in data set [2] (MTT, 72 h, mean ± SD), 17.6 ± 1.7 µM; in data set [3] (setting [10]) it was 24.8 ± 1.7 µM. The molecule also yielded an ROS reduction in [4] of approximately 12%.
Turning to `C[C@H](c1ccccc1)n1cc[n+](C)c1.[Cl][Au]` [(R)-AuL1, (R)-3-Methyl-1-(1-phenylethyl)-1H-imidazol-3-ium gold(I) chloride], the IC50 in [1] (MTT, 72 h, mean ± SD) was found to be 6.8 ± 0.4 µM; in data set [2] (MTT, 72 h, mean ± SD), 5.8 ± 0.5 µM; in [3] (setting [10]), 2.1 ± 0.1 µM. Further, the “cytotoxicity toward RAW 264.7” value in data set [5] was “cytotoxic”. Further, the “reduction of NO production” value in data set [6] (5 μM) is recorded as “about 18%”. In addition, the “inhibition of hTopoI relaxation of supercoiled DNA” value in data set [7] (0.001 μM) was “partially”; in data set [7] (0.01 μM), “totally block”; in data set [7] (0.1 μM), “preserved”; in data set [7] (1 μM), “preserved”. For the same molecule, the “hTopoI inhibiting concentration, times lower than that of (S)-AuL1” value in data set [7] (total inhibition 0.01 vs 1 μM) is 100 times.
`C[C@H](c1ccccc1)n1cc[n+]([C@H](C)c2ccccc2)c1.[Cl][Au]` [(R)-AuL2, 1,3-Bis((R)-1′-phenylethyl)imidazolium gold(I) chloride]: the concentration for half-maximal inhibition (IC50) came out at 7 ± 0.6 µM in data set [1] (MTT, 72 h, mean ± SD); 6.9 ± 0.3 µM in data set [2] (MTT, 72 h, mean ± SD); 7.1 ± 0.5 µM in data set [3] (setting [10]). The “cytotoxicity toward RAW 264.7” value in data set [5] was “cytotoxic”. The “antioxidant activity (ROS production)” value in data set [4] is listed as “did not exert any antioxidant activity”. The “reduction of NO production” value in [6] (5 μM) is listed as “about 18%”.
Consider `C[C@H](c1ccccc1)n1cc[n+](C)c1` [(R)-P1, (R)-3-Methyl-1-(1-phenylethyl)-1H-imidazol-3-ium iodide], for which the IC50 in data set [1] (Homo sapiens, MCF7, 72 h) was found to be 34 ± 2.4 µM; in data set [2] (Homo sapiens, MDA-MB-231, 72 h) it was 71 ± 6.8 µM; in data set [3] (Homo sapiens, MCF-10A), 40.3 ± 3.6 µM.
For `C[C@H](c1ccccc1)n1cc[n+]([C@H](C)c2ccccc2)c1` [(R)-P2, 1,3-Bis((R)-1′-phenylethyl)imidazolium chloride], the IC50 in [1] (Homo sapiens, MCF7, 72 h) is 58 ± 4.3 µM; in data set [2] (Homo sapiens, MDA-MB-231, 72 h) it was more than 100 µM; in data set [3] (Homo sapiens, MCF-10A), 28.2 ± 1.9 µM.
In the case of `C[C@@H](c1ccccc1)n1cc[n+]([C@@H](C)c2ccccc2)c1.[Cl][Ag]` [(S)-AgL2, 1,3-Bis((S)-1′-phenylethyl)imidazolium silver(I) chloride], the IC50 came to 4.2 ± 0.3 µM in [1] (MTT, 72 h, mean ± SD); 14.3 ± 1.2 µM in data set [2] (MTT, 72 h, mean ± SD); 24 ± 1.1 µM in [3] (setting [10]). The ROS reduction result in [4] is “about 15%”.
For the molecule `C[C@@H](c1ccccc1)n1cc[n+]([C@@H](C)c2ccccc2)c1.[Cl][Au]` [(S)-AuL2, 1,3-Bis((S)-1′-phenylethyl)imidazolium gold(I) chloride], the “intracellular iNOS expression vs LPS-treated cells” value in [8] is “net diminution”. The IC50 in [1] (MTT, 72 h, mean ± SD) is 1.8 ± 0.1 µM; in data set [2] (MTT, 72 h, mean ± SD) it was 2.3 ± 0.1 µM; in [3] (setting [10]) it was 5.3 ± 0.2 µM. Also, in data set [5], the “cytotoxicity toward RAW 264.7” value is reported as “cytotoxic”. Besides, the “antioxidant activity (ROS production)” value in data set [4] was “did not exert any antioxidant activity”.
Regarding `C[C@@H](c1ccccc1)n1cc[n+](C)c1` [(S)-P1, (S)-3-Methyl-1-(1-phenylethyl)-1H-imidazol-3-ium iodide], the IC50 in data set [1] (Homo sapiens, MCF7, 72 h) was more than 100 µM; in data set [2] (Homo sapiens, MDA-MB-231, 72 h), 87 ± 7.6 µM; in data set [3] (Homo sapiens, MCF-10A), more than 100 µM.
Consider `C[C@@H](c1ccccc1)n1cc[n+]([C@@H](C)c2ccccc2)c1` [(S)-P2, 1,3-Bis((S)-1′-phenylethyl)imidazolium chloride], for which the IC50 stood at 16.3 ± 1.3 µM in [1] (Homo sapiens, MCF7, 72 h); 10.8 ± 1.1 µM in data set [2] (Homo sapiens, MDA-MB-231, 72 h); 28.8 ± 1.9 µM in [3] (Homo sapiens, MCF-10A).
Take `N.N.[Cl][Pt][Cl]` [Cisplatin, cisplatin, reference compound]: the IC50 in data set [1] (MTT, 72 h, mean ± SD) was 37.3 ± 1.2 µM; in data set [2] (MTT, 72 h, mean ± SD) it was 29.5 ± 0.9 µM; in data set [3] (setting [10]) it was 79.4 ± 1.6 µM.
Turning to `COc1ccc2c(c1)c(CC(=O)O)c(C)n2C(=O)c1ccc(Cl)cc1` [Ind, indomethacin, reference compound], the “reduction of NO production” value in data set [6] (50 μM) was “about 26%”.
Take `CC(=O)N[C@@H](CS)C(=O)O` [NAC, N-acetyl-cysteine, reference compound]: the “residual viability vs LPS-treated cells” value in data set [5] (5 × 10^3, 10 × 10^3 and 20 × 10^3 μM, data not shown) is given as “about 98.7%”. In addition, the “reduction in ROS levels” value in data set [4] (10 × 10^3 μM) was “about 25%”; in data set [4] (20 × 10^3 μM), approximately 40%.
Turning to “(S)-3-Methyl-1-(1-phenylethyl)-1H-imidazol-3-ium gold(I) chloride [(S)-AuL1]”, the “intracellular iNOS expression vs LPS-treated cells” value in data set [8] is listed as “net diminution”. Besides, the IC50 in [1] (MTT, 72 h, mean ± SD) is 1.7 ± 0.1 µM; in data set [2] (MTT, 72 h, mean ± SD), 0.5 ± 0.1 µM; in [3] (setting [10]), 11.5 ± 0.5 µM. Moreover, the “reduction of ROS production” value in data set [4] (10 μM) was approximately 32%. The “reduction of NO production” value in data set [6] (5 μM) is recorded as “about 33%”; in data set [6] (10 μM) it was approximately 57%. The “inhibition of hTopoI relaxation of supercoiled DNA” value in data set [7] (0.001 μM) was “no inhibition”; in data set [7] (0.01 μM), “partially”; in data set [7] (0.1 μM), “partially”; in data set [7] (1 μM), “totally inhibited”. In addition, the “nuclear DNA damage (TUNEL green fluorescence)” value in data set [9] is “marked genomic DNA damage”.
In the case of “(S)-3-Methyl-1-(1-phenylethyl)-1H-imidazol-3-ium silver(I) iodide [(S)-AgL1]”, the IC50 was 7.5 ± 0.8 µM in data set [1] (MTT, 72 h, mean ± SD); more than 100 µM in data set [2] (MTT, 72 h, mean ± SD); 77.1 ± 6.8 µM in data set [3] (setting [10]). The “IC50 MDA-MB-231” value in data set [2] (MTT, 72 h, mean ± SD) was “totally inactive”.
